Results: paper PMC11000255 (Journal of the American Chemical Society, 2024)
Where two headings read alike, the source gives them in different places.

What was measured:
[1] = target: K373R-ABHD12 (Homo sapiens, UniProt Q8N2K0, K373R); test: LC/MS-based LPS hydrolysis assay, K373R-ABHD12 in HEK293T cell lysates; type: biochemical; conditions: read-out: IC50, inhibition of LPS hydrolysis activity; K373R-ABHD12 mutant
Procedure, shortened: (§1)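 Recombinant ABHD12 (WT, S246A and K373 mutants) was expressed in HEK293T cells and used as cell lysate. Lysate was preincubated with the test compound (single-point 100 µM, or a dose series; 1 h, 37 °C), then given 17:1 LPS substrate (100 µM, 20 min, 37 °C).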

[2] = target: K677R/K681R/K315R-PFKL (Homo sapiens, UniProt P17858, K315R/K677R/K681R); test: enzyme-coupled F6P phosphorylation assay, K677R/K681R/K315R-PFKL triple mutant; type: biochemical; conditions: read-out: IC50, inhibition of PFKL activity
Sequence of K677R/K681R/K315R-PFKL (P17858 whole entry K315R/K677R/K681R): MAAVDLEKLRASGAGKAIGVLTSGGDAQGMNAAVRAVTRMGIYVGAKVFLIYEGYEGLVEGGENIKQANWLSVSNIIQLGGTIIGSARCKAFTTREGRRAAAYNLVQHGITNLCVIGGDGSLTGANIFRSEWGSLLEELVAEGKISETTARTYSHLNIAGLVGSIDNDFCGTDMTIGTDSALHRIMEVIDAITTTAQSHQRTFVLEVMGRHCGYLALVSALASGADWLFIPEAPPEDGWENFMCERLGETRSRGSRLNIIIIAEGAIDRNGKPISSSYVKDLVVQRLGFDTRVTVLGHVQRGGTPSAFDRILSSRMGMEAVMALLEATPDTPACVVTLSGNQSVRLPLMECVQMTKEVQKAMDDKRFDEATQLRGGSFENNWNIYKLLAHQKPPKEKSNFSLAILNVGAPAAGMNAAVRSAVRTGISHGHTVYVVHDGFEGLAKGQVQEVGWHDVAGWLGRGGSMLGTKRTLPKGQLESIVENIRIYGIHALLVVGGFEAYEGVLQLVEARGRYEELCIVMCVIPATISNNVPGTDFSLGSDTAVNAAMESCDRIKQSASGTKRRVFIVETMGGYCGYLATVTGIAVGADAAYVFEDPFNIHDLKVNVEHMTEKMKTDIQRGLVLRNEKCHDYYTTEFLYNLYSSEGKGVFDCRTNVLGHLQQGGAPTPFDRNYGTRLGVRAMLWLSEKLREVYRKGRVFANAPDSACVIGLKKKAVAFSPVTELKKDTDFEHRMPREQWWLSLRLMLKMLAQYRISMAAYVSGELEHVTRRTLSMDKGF

[3] = target: nucleostemin (GNL3) (Homo sapiens, UniProt Q9BVP2); test: TMT18plex lysine ligandability profiling, GNL3; type: binding; conditions: 100 μM, 8 h, breast cancer cells
Sequence of nucleostemin (GNL3) (Q9BVP2 whole entry): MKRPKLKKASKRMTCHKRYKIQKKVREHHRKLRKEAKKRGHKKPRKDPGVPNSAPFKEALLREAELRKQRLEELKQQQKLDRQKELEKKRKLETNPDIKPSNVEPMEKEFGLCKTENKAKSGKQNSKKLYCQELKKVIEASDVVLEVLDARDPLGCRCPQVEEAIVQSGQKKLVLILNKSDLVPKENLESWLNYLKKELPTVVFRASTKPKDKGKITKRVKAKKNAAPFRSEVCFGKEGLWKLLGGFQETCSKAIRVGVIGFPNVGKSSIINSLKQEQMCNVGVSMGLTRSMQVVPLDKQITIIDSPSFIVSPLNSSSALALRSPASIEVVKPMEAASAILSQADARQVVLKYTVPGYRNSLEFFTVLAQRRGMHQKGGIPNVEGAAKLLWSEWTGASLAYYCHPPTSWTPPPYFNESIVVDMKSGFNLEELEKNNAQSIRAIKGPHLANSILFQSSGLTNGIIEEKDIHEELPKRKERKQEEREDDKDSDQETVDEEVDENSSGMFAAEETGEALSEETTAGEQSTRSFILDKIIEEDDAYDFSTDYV
Procedure, shortened: (§2)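 Live MDA-MB-231 or MDA-MB-436 breast cancer cells were exposed to the test compound (100 µM, 8 h) or DMSO vehicle. Lysates (soluble and insoluble fractions) were chased with a desthiobiotin-tagged lysine-specific STP ester probe, trypsin-digested, streptavidin-enriched and quantified by TMTpro-18plex. Lysines had to be quantified in all biological triplicates and TMT channels. A lysine counted as liganded at ≥60% loss of probe enrichment relative to DMSO.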

[4] = target: T1, WT-PFKP (Homo sapiens, UniProt Q01813); type: binding
T1 sequence (Q01813 1-784): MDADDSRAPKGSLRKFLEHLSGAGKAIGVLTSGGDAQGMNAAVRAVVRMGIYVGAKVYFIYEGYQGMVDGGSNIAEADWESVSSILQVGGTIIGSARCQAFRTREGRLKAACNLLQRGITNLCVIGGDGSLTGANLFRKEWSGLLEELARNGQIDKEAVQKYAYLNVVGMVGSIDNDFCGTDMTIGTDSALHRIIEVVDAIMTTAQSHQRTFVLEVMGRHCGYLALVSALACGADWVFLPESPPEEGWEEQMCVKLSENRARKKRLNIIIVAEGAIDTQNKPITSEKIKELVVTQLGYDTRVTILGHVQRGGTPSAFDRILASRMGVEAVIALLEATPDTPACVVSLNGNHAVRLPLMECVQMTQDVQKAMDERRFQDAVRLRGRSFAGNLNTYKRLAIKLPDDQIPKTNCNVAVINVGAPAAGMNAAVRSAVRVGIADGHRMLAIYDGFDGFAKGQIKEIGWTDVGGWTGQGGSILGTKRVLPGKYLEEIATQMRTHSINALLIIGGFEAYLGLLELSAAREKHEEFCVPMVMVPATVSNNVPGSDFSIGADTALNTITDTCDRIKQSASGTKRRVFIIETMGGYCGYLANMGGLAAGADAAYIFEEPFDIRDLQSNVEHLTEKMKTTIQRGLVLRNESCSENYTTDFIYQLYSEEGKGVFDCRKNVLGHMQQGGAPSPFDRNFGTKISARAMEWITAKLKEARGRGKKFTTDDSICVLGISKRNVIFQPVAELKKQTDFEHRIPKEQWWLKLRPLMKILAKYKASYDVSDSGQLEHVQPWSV

[5] = system: MDA-MB-231 cells; test: untargeted lipidomics profiling of treated cells; type: cell-based, human; conditions: 100 μM, 8 h
[6] = target: K677R-PFKL (Homo sapiens, UniProt P17858, K677R); test: enzyme-coupled F6P phosphorylation assay, K677R-PFKL; type: biochemical; conditions: read-out: IC50, inhibition of PFKL activity
Sequence of K677R-PFKL (P17858 whole entry K677R): as the sequence (P17858 whole entry K315R/K677R/K681R) above, with R315K, R681K counted along it

[7] = target: K677R/K681R-PFKL (Homo sapiens, UniProt P17858, K677R/K681R); test: enzyme-coupled F6P phosphorylation assay, K677R/K681R-PFKL double mutant; type: biochemical; conditions: read-out: IC50, inhibition of PFKL activity
Sequence of K677R/K681R-PFKL (P17858 whole entry K677R/K681R): as the sequence (P17858 whole entry K315R/K677R/K681R) above, with R315K counted along it

[8] = target: PFKP (Homo sapiens, UniProt Q01813); test: TMT18plex lysine ligandability profiling, PFKP; type: binding; conditions: 100 μM, 8 h, breast cancer cells
Procedure, shortened: as §2

[9] = target: T1, WT-PFKP; test: F6P phosphorylation assay, WT-PFKP in HEK293T cell lysates; type: biochemical; conditions: read-out: IC50, inhibition of PFKP activity
[10] = target: K681R-PFKL (Homo sapiens, UniProt P17858, K681R); test: enzyme-coupled F6P phosphorylation assay, K681R-PFKL; type: biochemical; conditions: read-out: IC50, inhibition of PFKL activity
Sequence of K681R-PFKL (P17858 whole entry K681R): as the sequence (P17858 whole entry K315R/K677R/K681R) above, with R315K, R677K counted along it

[11] = target: kynurenine-oxoglutarate transaminase 3 (KYAT3) (Homo sapiens, UniProt Q6YP21); test: TMT18plex lysine ligandability profiling, KYAT3; type: binding; conditions: 100 μM, 8 h, breast cancer cells
Sequence of kynurenine-oxoglutarate transaminase 3 (KYAT3) (Q6YP21 whole entry): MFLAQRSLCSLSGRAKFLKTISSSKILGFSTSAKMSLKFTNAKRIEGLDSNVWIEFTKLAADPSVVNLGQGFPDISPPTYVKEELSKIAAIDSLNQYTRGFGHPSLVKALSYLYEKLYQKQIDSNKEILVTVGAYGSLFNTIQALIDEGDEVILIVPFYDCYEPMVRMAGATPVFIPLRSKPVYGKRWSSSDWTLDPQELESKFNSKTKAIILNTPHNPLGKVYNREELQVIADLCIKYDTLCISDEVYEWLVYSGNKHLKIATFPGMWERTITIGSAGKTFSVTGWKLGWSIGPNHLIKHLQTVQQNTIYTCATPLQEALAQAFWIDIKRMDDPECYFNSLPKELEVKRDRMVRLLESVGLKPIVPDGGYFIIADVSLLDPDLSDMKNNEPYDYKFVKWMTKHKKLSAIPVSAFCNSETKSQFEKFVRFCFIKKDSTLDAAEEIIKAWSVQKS
Procedure, shortened: as §2

[12] = target: WT-PFKL (Homo sapiens, UniProt P17858); test: enzyme-coupled F6P phosphorylation assay, WT-PFKL in HEK293T cell lysates; type: biochemical; conditions: read-out: apparent IC50, inhibition of PFKL activity
Sequence of WT-PFKL (P17858 whole entry): as the sequence (P17858 whole entry K315R/K677R/K681R) above, with R315K, R677K, R681K counted along it

[13] = target: T2, ABHD12 (Homo sapiens, UniProt Q8N2K0); test: TMT18plex lysine ligandability profiling, ABHD12; type: binding; conditions: both MDA-MB-231 and MDA-MB-436 cell lines
T2 sequence (Q8N2K0 1-398): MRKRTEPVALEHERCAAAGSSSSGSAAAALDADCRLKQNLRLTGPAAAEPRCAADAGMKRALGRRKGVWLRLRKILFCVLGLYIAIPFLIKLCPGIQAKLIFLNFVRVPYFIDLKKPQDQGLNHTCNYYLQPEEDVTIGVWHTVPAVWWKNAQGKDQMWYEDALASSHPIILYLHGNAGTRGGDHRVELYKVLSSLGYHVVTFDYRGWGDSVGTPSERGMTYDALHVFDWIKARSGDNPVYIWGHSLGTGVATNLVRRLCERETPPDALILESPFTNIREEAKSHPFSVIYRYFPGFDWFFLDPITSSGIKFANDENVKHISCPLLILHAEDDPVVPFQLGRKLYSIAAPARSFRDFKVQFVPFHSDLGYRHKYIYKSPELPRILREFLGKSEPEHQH
Procedure, shortened: as §2

[14] = target: T3, WT-ABHD12 (Homo sapiens, UniProt Q8N2K0); test: LC/MS-based LPS hydrolysis assay, WT-ABHD12 in HEK293T cell lysates; type: biochemical; conditions: read-out: apparent IC50, inhibition of LPS hydrolysis activity; WT-ABHD12
T3 sequence (Q8N2K0 1-398): T2 sequence (Q8N2K0 1-398)
Procedure, shortened: as §1

[15] = target: PFKL (Homo sapiens, UniProt P17858); test: TMT18plex lysine ligandability profiling, PFKL; type: binding; conditions: 100 μM, 8 h, breast cancer cells
Sequence of PFKL (P17858 whole entry): as the sequence (P17858 whole entry K315R/K677R/K681R) above, with R315K, R677K, R681K counted along it

[16] = target: K688R-PFKP (Homo sapiens, UniProt Q01813, K688R); test: F6P phosphorylation assay, K688R-PFKP in HEK293T cell lysates; type: biochemical; conditions: read-out: IC50, inhibition of PFKP activity; K688R-PFKP variant
Sequence of K688R-PFKP (Q01813 whole entry K688R): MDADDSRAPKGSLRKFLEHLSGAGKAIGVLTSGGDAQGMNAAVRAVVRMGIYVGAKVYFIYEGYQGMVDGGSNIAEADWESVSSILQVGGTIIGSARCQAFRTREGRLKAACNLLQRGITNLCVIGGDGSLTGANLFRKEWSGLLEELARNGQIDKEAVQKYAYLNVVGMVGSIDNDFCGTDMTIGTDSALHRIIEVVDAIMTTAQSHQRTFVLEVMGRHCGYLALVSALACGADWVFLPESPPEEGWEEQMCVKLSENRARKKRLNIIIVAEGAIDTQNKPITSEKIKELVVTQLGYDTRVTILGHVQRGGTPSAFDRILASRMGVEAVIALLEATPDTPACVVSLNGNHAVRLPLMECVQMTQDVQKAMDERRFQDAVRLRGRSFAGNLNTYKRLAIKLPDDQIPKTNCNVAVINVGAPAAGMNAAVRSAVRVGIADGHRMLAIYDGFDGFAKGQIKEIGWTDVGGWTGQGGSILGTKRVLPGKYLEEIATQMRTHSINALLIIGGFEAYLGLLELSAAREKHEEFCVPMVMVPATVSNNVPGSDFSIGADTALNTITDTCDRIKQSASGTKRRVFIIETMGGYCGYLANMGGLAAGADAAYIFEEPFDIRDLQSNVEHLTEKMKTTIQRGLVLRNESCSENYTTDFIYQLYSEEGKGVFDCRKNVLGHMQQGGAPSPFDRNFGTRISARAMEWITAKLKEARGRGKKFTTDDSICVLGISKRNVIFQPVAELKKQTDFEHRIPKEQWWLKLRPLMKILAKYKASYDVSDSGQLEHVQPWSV

Sequence of K373R-ABHD12 (Q8N2K0 whole entry K373R): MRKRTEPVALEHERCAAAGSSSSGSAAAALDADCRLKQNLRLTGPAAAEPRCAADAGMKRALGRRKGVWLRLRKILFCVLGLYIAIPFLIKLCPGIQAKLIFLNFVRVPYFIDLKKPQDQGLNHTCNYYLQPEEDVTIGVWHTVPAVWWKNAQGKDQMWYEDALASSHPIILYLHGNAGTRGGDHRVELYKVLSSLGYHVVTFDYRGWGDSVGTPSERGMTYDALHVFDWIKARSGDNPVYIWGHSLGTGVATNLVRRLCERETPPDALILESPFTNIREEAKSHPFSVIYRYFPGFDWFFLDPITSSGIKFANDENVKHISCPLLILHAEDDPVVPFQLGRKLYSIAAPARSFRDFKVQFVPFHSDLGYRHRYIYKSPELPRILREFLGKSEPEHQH

- IC50 [1]: > 100 µM
- IC50 [2]: > 100 µM
- ligandability of K20 in GNL3 [3]: 74%
- fold reduction in potency versus enantiomer (+)-guadial B ([4]; P1 probe labeling blockade): ~10 fold
- IC50 ([4]; read-out: apparent IC50, blockade of P1 probe labeling, WT-PFKP): 13.8 µM
- IC50 [6]: 8.6 µM
- IC50 [7]: 78.5 µM
- ligandability of K688 in PFKP [8]: 60%
- IC50 [9]: 3.8 µM
- IC50 [10]: 7 µM
- ligandability of K330 in KYAT3 [11]: 28%
- IC50 [12]: 4.6 µM
- ligandability of K373 in ABHD12 [13]: 66%
- IC50 [14]: 18.1 µM
- ligandability of K677 in PFKL [15]: 65%
- ligandability of K681 in PFKL [15]: 60%
- IC50 [16]: > 100 µM
SMILES: CC1(C)[C@@H]2C[C@H]3[C@H](c4ccccc4)c4c(O)c(C=O)c(O)c(C=O)c4O[C@@]3(C)[C@H]1C2 [(−)-guadial B]
- levels of monoacylglycerophosphoserine LPS(18:0) [5]: significantly elevated levels
- levels of stearic acid FA(18:0) [5]: concurrent reduction
